The results in this text go back to ChEMBL document CHEMBL1154770, “Betulinic acid derivatives as human immunodeficiency virus type 2 (HIV-2) inhibitors” (J Med Chem, 2009).

Structures are written as SMILES. Activity calls are given as the source filed them. The calls are words filed in the database; no cut-off is given here.

Data set [1] is described as follows: Cytotoxicity against human TZM-b1 cells after 2 days. In kind it is cell-based. The following applies: read-out: TC50.
Data set [2] deals with TZM-b1. The data set is described as follows: Inhibition of HIV1 YU-2 gp120 V3 loop assessed as inhibition of HIV2 KR X3 replication in human TZM-b1 cells. In kind it is cell-based. Conditions: Human immunodeficiency virus type 1 (isolate YU2). The procedure, abridged: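 Single-round infection of TZM-bl cells with 200 TCID50 of HIV-2 KR.X3 chimera carrying the HIV-1 YU2 V3 loop (KR.X3-YU2/V3), in presence of graded compound concentrations. After 2 days medium removed, Bright Glo added, luciferase luminescence read; IC50 = concentration halving RLU versus virus-control wells.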

Data set [3] relates to Human immunodeficiency virus 1. Briefly: Antiviral activity against HIV1 NL4-3 infected in human TZM-b1 cells assessed as reduction in luciferase activity after 2 days by luciferase reporter gene assay. In kind it is functional, cell-based. Conditions: Human immunodeficiency virus 1, NL4-3, TZM-b1, 48 h. The procedure, abridged:
(§1)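 Single-round infection of TZM-bl cells with 200 TCID50 of virus in the presence of graded compound concentrations. After 2 days, the medium was removed and Bright Glo reagent was added to read luciferase luminescence (RLU). IC50 is the concentration giving 50% reduction of luciferase activity relative to virus control wells.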
Background: In a reporter assay the amount or activity of a reporter protein is the signal.

The test system of data set [4] is TZM-b1. Briefly: Antiviral activity against HIV2 KR X3 infected in human TZM-b1 cells after 2 days by luciferase reporter gene assay. In kind it is functional, cell-based. Conditions: Human immunodeficiency virus type 2 (isolate KR). The procedure, abridged: as §1
Data set [5] deals with TZM-b1. Briefly: Antiviral activity against HIV2 KR X3 harboring V3 loop of HIV1 YU-2 infected in human TZM-b1 cells after 2 days by luciferase reporter gene assay. In kind it is functional, cell-based. The following applies: Human immunodeficiency virus type 2 (isolate KR). The procedure, abridged:
as §1

Data set [6] relates to HIV-1 NL4-3 (human immunodeficiency virus 1). Briefly: Antiviral activity against HIV1 NL4-3 infected in human TZM-b1 cells after 2 days by luciferase reporter gene assay. The following applies: Human immunodeficiency virus 1, NL4-3, TZM-b1, 48 h.
Data set [7] in a line: Antiviral activity against HIV2 KR X3 infected in human TZM-b1 cells assessed as reduction in luciferase activity after 2 days by luciferase reporter gene assay. In kind it is functional, cell-based, Human immunodeficiency virus type 2 (isolate KR). The following applies: Human immunodeficiency virus 2, X3, TZM-b1, 48 h. The procedure, abridged: as §1
A short description of data set [8]: Selectivity index, ratio of TC50 for human TZM-b1 cells to IC50 for HIV1 NL4-3 infected in human TZM-b1 cells. In kind it is toxicity, cell-based. The following applies: TZM-b1 cells infected with HIV1 NL4-3, read-out: Selectivity Index. The procedure, abridged: (§2)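 TC50 from 2-day CytoTox-Glo viability assay of compound-treated TZM-bl cells, divided by IC50 from single-round TZM-bl infection (200 TCID50 HIV-1 NL4-3 or HIV-2 KR.X3, 2-day luciferase read, 50% RLU reduction versus virus control).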

Data set [9] can be described thus: Selectivity index, ratio of TC50 for human TZM-b1 cells to IC50 for HIV2 KR X3 infected in human TZM-b1 cells. In kind it is toxicity, cell-based. The following applies: TZM-b1 cells infected with HIV2 KR X3, read-out: Selectivity Index. The procedure, abridged:
as §2

Data set [10] in a line: Ratio of IC50 for HIV2 KR X3 infected in human TZM-b1 cells to IC50 for HIV1 NL4-3 infected in human TZM-b1 cells. In kind it is functional. The procedure, abridged:
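IC50s from single-round TZM-bl infection with 200 TCID50 HIV-1 NL4-3 or HIV-2 KR.X3, graded compound concentrations, 2-day luciferase (Bright Glo) read-out; IC50 = 50% RLU reduction versus virus control; ratio of HIV-2 to HIV-1 IC50.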

A word on the IC50: it is the concentration at which inhibition is half-maximal. For the compound `C=C(C)[C@@H]1CC[C@]2(C(=O)NCCCCCC(=O)NCC(=O)O)CC[C@]3(C)[C@H](CC[C@@H]4[C@@]5(C)CC[C@H](O)C(C)(C)[C@@H]5CC[C@]43C)[C@@H]12`, in data set [1], the CC50 at 48 h was > 64000 nM. In addition, in the data set with TZM-b1 [2], the outcome was Active. For the same compound, the IC50 in [3] amounted to 34700 nM; in [6] it was 350 nM; in [7] it was 350 nM. Also, the Activity entry in the data set with TZM-b1 [4] and in the data set on TZM-b1 [5] was “Dose-dependent effect” throughout.

In the case of `C=C(C)[C@@H]1CC[C@]2(C(=O)NCCCCC(=O)NCC(=O)O)CC[C@]3(C)[C@H](CC[C@@H]4[C@@]5(C)CC[C@H](O)C(C)(C)[C@@H]5CC[C@]43C)[C@@H]12`, the CC50 at 48 h in data set [1] is > 65000 nM. In addition, the selectivity ratio in data set [8] was < 2. Also, in data set [7], the IC50 was 2600 nM.

Turning to `C=C(C)[C@@H]1CC[C@]2(C(=O)NCCCCCC(=O)N[C@@H](Cc3ccc(O)cc3)C(=O)O)CC[C@]3(C)[C@H](CC[C@@H]4[C@@]5(C)CC[C@H](O)C(C)(C)[C@@H]5CC[C@]43C)[C@@H]12`, the CC50 at 48 h in [1] was 54600 nM. Also, the selectivity ratio in [8] was < 2. For the same compound, the IC50 in [7] worked out at 230 nM.

Regarding `C=C(C)[C@@H]1CC[C@]2(C(=O)NCCCCCC(=O)O)CC[C@]3(C)[C@H](CC[C@@H]4[C@@]5(C)CC[C@H](O)C(C)(C)[C@@H]5CC[C@]43C)[C@@H]12`, the CC50 at 48 h in [1] was > 70000 nM. Besides, the IC50 in data set [3] worked out at 2000 nM; in data set [7] it was 150 nM.

On to `C=C(C)[C@@H]1CC[C@]2(C(=O)NCCCC(=O)O)CC[C@]3(C)[C@H](CC[C@@H]4[C@@]5(C)CC[C@H](O)C(C)(C)[C@@H]5CC[C@]43C)[C@@H]12`, for which the CC50 at 48 h in [1] came to 31200 nM. Further, in [8], the selectivity ratio is < 2. The IC50 in data set [7] was found to be 2800 nM.

On to `C=C(C)[C@@H]1CC[C@]2(C(=O)NCCCCCCCNC(C)=O)CC[C@]3(C)[C@H](CC[C@@H]4[C@@]5(C)CC[C@H](O)C(C)(C)[C@@H]5CC[C@]43C)[C@@H]12`, for which the CC50 at 48 h in data set [1] was > 66000 nM. For the same compound, the selectivity ratio in data set [9] is < 2. The IC50 in [3] and in [6] was 38 nM in each case.

As for `C=C(C)[C@@H]1CC[C@]2(C(=O)NCCCCCC(=O)NCC(=O)NCC(=O)O)CC[C@]3(C)[C@H](CC[C@@H]4[C@@]5(C)CC[C@H](O)C(C)(C)[C@@H]5CC[C@]43C)[C@@H]12`, in data set [1], the CC50 at 48 h was > 58000 nM. For the same compound, the concentration for half-maximal inhibition (IC50) is > 58000 nM in data set [3] and 1700 nM in [7].

As for `C=C(C)[C@@H]1CC[C@]2(C(=O)NCCCCCCCCNC(C)=O)CC[C@]3(C)[C@H](CC[C@@H]4[C@@]5(C)CC[C@H](O)C(C)(C)[C@@H]5CC[C@]43C)[C@@H]12`, in data set [1], the CC50 at 48 h is > 64000 nM. Moreover, the selectivity ratio in [9] is < 2. In addition, the IC50 in data set [3] came to 140 nM.

Regarding `C=C(C)[C@@H]1CC[C@]2(C(=O)NCCCCCCCC(=O)NC(CC(C)C)[C@H](O)CC(=O)O)CC[C@]3(C)[C@H](CC[C@@H]4[C@@]5(C)CC[C@H](O)C(C)(C)[C@@H]5CC[C@]43C)[C@@H]12` (single isomer, unassigned), the CC50 at 48 h in [1] was 33200 nM. In addition, the IC50 in [3] worked out at 42 nM; in [7], 2900 nM. In addition, in data set [10], the “Ratio IC50” value was 70.

In the case of `C=C(C)[C@@H]1CC[C@]2(C(=O)NCCCCC(=O)O)CC[C@]3(C)[C@H](CC[C@@H]4[C@@]5(C)CC[C@H](O)C(C)(C)[C@@H]5CC[C@]43C)[C@@H]12`, the CC50 at 48 h in data set [1] was > 72000 nM. Further, the IC50 was 32800 nM in data set [3] and 170 nM in data set [7].

Consider `C=C(C)[C@@H]1CC[C@]2(C(=O)NCCCCCCC(=O)O)CC[C@]3(C)[C@H](CC[C@@H]4[C@@]5(C)CC[C@H](O)C(C)(C)[C@@H]5CC[C@]43C)[C@@H]12`, for which, in data set [1], the CC50 at 48 h was 36200 nM. Also, the results for the IC50 in data set [3] and in data set [7] were 11100 nM and 4500 nM, respectively.

Take `C=C(C)[C@@H]1CC[C@]2(C(=O)NCCCCCCC(=O)NCC(=O)O)CC[C@]3(C)[C@H](CC[C@@H]4[C@@]5(C)CC[C@H](O)C(C)(C)[C@@H]5CC[C@]43C)[C@@H]12`: in data set [1], the CC50 at 48 h is > 63000 nM. Also, the half-maximal inhibitory concentration (IC50) stood at 4100 nM in [3] and 420 nM in [7].

Turning to `C=C(C)[C@@H]1CC[C@]2(C(=O)O)CC[C@]3(C)[C@H](CC[C@@H]4[C@@]5(C)CC[C@H](OC(=O)CC(C)(C)C(=O)O)C(C)(C)[C@@H]5CC[C@]43C)[C@@H]12` [BEVIRIMAT], the CC50 at 48 h in [1] was > 30000 nM. Further, the selectivity ratio in [9] was < 2. For the same compound, the IC50 in data set [3] was determined as 130 nM.

Turning to `C=C(C)[C@@H]1CC[C@]2(C(=O)NCCCCCCNC(C)=O)CC[C@]3(C)[C@H](CC[C@@H]4[C@@]5(C)CC[C@H](O)C(C)(C)[C@@H]5CC[C@]43C)[C@@H]12`, in data set [1], the CC50 at 48 h came out at 48100 nM. Also, the selectivity ratio in data set [9] is < 2. Also, the IC50 in data set [3] and in data set [6] was 27 nM throughout.

`C=C(C)[C@@H]1CC[C@]2(C(=O)NCCCCCCCC(=O)O)CC[C@]3(C)[C@H](CC[C@@H]4[C@@]5(C)CC[C@H](O)C(C)(C)[C@@H]5CC[C@]43C)[C@@H]12`: the CC50 at 48 h in data set [1] stood at 34200 nM. Also, the selectivity ratio in data set [9] is < 2. In addition, the IC50 in data set [3] stood at 840 nM.

Consider `C=C(C)[C@@H]1CC[C@]2(C(=O)NCCCC(=O)NCC(=O)O)CC[C@]3(C)[C@H](CC[C@@H]4[C@@]5(C)CC[C@H](O)C(C)(C)[C@@H]5CC[C@]43C)[C@@H]12`, for which, in data set [1], the CC50 at 48 h was > 67000 nM. Besides, in data set [8], the selectivity ratio was < 2. Besides, in data set [7], the IC50 came to 3700 nM.

With `C=C(C)[C@@H]1CC[C@]2(C(=O)NCCCCCCCC(=O)NCC(=O)O)CC[C@]3(C)[C@H](CC[C@@H]4[C@@]5(C)CC[C@H](O)C(C)(C)[C@@H]5CC[C@]43C)[C@@H]12`, the CC50 at 48 h in [1] turned out to be 15800 nM. Further, the values for the concentration for half-maximal inhibition (IC50) in [3] and in [7] were 120 nM and 640 nM, respectively.

For the compound `C=C(C)[C@@H]1CC[C@]2(C(=O)NCCCCCCNC(=O)CC(=O)O)CC[C@]3(C)[C@H](CC[C@@H]4[C@@]5(C)CC[C@H](O)C(C)(C)[C@@H]5CC[C@]43C)[C@@H]12`, the CC50 at 48 h in [1] amounted to 34600 nM. Moreover, the selectivity ratio in data set [9] is < 2. For the same compound, in [3], the IC50 was 440 nM.

For the compound `C=C(C)[C@@H]1CC[C@]2(C(=O)NCCCCCC(=O)N3CCC[C@H]3C(=O)O)CC[C@]3(C)[C@H](CC[C@@H]4[C@@]5(C)CC[C@H](O)C(C)(C)[C@@H]5CC[C@]43C)[C@@H]12`, in [1], the CC50 at 48 h was > 60000 nM. Also, the IC50 in [3] turned out to be 51400 nM; in data set [7], 630 nM.

Turning to `Cc1cn([C@H]2C[C@H](N=[N+]=[N-])[C@@H](CO)O2)c(=O)[nH]c1=O` [ZIDOVUDINE], the 50% inhibitory concentration (IC50) in [7] was 69 nM.

Regarding `C=C(C)[C@@H]1CC[C@]2(C(=O)NCCCCCNC(C)=O)CC[C@]3(C)[C@H](CC[C@@H]4[C@@]5(C)CC[C@H](O)C(C)(C)[C@@H]5CC[C@]43C)[C@@H]12`, the CC50 at 48 h in data set [1] stood at 13900 nM. Moreover, the selectivity ratio in data set [9] and in data set [8] was < 2 in each case.

For `C=C(C)[C@@H]1CC[C@]2(C(=O)O)CC[C@]3(C)[C@H](CC[C@@H]4[C@@]5(C)CC[C@H](O)C(C)(C)[C@@H]5CC[C@]43C)[C@@H]12` [BETULINIC ACID], the CC50 at 48 h in data set [1] was > 80000 nM. For the same compound, the selectivity ratio in data set [9] and in data set [8] was < 2 in each case.

For `C=C(C)[C@@H]1CC[C@]2(C(=O)NCCCCCC(=O)N[C@@H](C)C(=O)O)CC[C@]3(C)[C@H](CC[C@@H]4[C@@]5(C)CC[C@H](O)C(C)(C)[C@@H]5CC[C@]43C)[C@@H]12`, the CC50 at 48 h in [1] is > 63000 nM. The IC50 in data set [3] was 48900 nM; in data set [7], 370 nM.
